# The list is not random: actives were taken first. Their share in the collection is about 2.4%.
# APOBEC3G inh – APOBEC3G DNA deaminase inhibitors, primary screen, biochemical, fluorescence, single-stranded DNA substrate, uHTS | AID 493012, 2011 | DNA dC->dU-editing enzyme APOBEC-3G (Homo sapiens), Q9HC16 | inhibition, % at 20 µM | recombinant A3G, ssDNA deamination FAM/TAMRA fluorescence | hit rate 0.28% among 330,000;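 active = inhibition of at least 40% at 20 µM, with no more than 30% in the related APOBEC3A deaminase screen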;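 also: plate controls were DMSO wells with A3G for no effect and wells lacking A3G enzyme for full effect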
# PfG6PD inh – PfG6PD enzyme inhibitors, primary screen, biochemical, fluorescence intensity, uHTS | glucose-6-phosphate dehydrogenase-6-phosphogluconolactonase (Plasmodium falciparum 3D7) | PfGluPho enzyme, NADPH resazurin-diaphorase fluorescence | inhibition, % at 20 µM | hit rate 0.78% among 350,000 | AID 504690, 2011;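 active = inhibition reaching at least a set limit at 20 µM in the primary screen, cut at about 59% in these data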;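 also: 0% = DMSO wells with substrate and 100% = DMSO wells lacking glucose-6-phosphate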
# PfM18AAP inh – PfM18AAP inhibitors, malaria aminopeptidase, primary screen, biochemical, QFRET, recombinant enzyme. inhibition, % at 7.35 µM. M18 aspartyl aminopeptidase (Plasmodium falciparum 3D7). H-Glu-NHMec fluorogenic cleavage. hit rate 1.2% among 290,000;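 active = inhibition above the campaign mean inhibition over all tested compounds plus 3 SD, cut at about 28% in these data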;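 also: 0% = plate median of test compound wells and 100% = 2 mM ZnCl2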
# A3A deaminase – APOBEC3A ssDNA deaminase inhibitors, primary screen, selectivity assay for APOBEC3G inhibitor project, biochemical, FAM/TAMRA oligo cleavage fluorescence; inhibition, % at 20 µM; hit rate 0.41% among 330,000; recombinant A3A, FAM/TAMRA ssDNA deamination fluorescence; DNA dC->dU-editing enzyme APOBEC-3A (Homo sapiens), P31941;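 active = at least 40% inhibition at 20 µM here, with at most 30% in a related deaminase screen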;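 also: plate controls were A3A with DMSO for no effect and wells lacking A3A enzyme for full effect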
# HKDC1 inh – HKDC1 hexokinase inhibitors, primary screen, biochemical, fluorescence, uHTS; Q2TB90; recombinant HKDC1, G6PDH/diaphorase resazurin coupled fluorescence; hit rate 0.16% among 340,000; inhibition, % at 20 µM;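 active = inhibition above about 35% when tested at 20 µM, limit read from the data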;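 also: plate controls were DMSO wells with enzyme for no effect and DMSO wells lacking enzyme for full effect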
# Target sequence (Q2TB90 whole entry, looked up): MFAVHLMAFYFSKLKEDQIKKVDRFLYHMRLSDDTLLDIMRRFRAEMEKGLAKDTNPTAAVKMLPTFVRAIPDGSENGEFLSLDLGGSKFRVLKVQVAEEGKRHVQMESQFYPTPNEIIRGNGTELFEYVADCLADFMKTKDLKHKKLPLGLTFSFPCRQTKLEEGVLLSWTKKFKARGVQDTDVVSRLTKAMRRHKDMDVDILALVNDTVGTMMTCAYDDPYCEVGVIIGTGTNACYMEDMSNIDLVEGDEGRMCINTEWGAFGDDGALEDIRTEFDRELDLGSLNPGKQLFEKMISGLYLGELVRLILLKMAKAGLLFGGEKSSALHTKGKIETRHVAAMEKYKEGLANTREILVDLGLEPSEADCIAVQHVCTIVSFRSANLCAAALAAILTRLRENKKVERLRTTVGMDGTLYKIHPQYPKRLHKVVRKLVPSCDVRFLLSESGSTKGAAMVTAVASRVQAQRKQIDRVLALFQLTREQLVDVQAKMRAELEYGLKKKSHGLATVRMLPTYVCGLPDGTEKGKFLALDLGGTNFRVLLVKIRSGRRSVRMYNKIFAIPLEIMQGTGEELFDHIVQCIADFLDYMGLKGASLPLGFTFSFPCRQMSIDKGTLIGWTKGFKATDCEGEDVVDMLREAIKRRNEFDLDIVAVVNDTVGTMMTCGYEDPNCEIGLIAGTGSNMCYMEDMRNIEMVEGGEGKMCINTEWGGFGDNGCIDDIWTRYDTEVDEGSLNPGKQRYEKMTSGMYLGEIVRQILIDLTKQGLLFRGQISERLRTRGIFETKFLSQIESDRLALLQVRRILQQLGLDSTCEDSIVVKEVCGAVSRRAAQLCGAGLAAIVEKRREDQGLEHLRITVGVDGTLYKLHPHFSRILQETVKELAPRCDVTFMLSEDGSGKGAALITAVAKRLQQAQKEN
#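 Test system: Recombinant HKDC1 (HK5) hexokinase enzyme, produced in-house | Input: HKDC1 at 5 µg/mL | Buffer or medium: Tris pH 8.0 buffer with MgCl2, Tween-20, BSA, BME | Schedule: 90 min reaction incubation at room temperature, dark | Technique: Resazurin-to-resorufin fluorescence via G6PDH and diaphorase coupling, 525/613 nm | Controls: DMSO wells with and without enzyme mix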
# UBC9 SUMO inh – inhibitors of in vitro SUMOylation cascade, primary screen, biochemical, HTRF, uHTS; hit rate 0.36% among 290,000; SUMO-conjugating enzyme UBC9 (Homo sapiens), P63279; inhibition, % at 35 µM; HTRF SUMOylation assay, SAE1/SAE2 + UBC9; in the data active = inhibition above about 50%, passing the limit was not always enough
# APOBEC3A confirm – APOBEC3A deaminase inhibitors, retest, confirmation, selectivity assay for APOBEC3G inhibitor project, biochemical, single concentration, fluorescence readout | AID 493151, 2011 | shares compounds with A3A deaminase | recombinant A3A, ssDNA deaminase UDG fluorescence assay | inhibition, % at 20 µM | hit rate 63% among 1,400;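 active = inhibition reaching a set limit, 80% of the first screen's cutoff, at 20 µM in any replicate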;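 also: plate controls were DMSO wells with A3A for no effect and wells lacking A3A enzyme for full effect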
# UDG ctr A3A – E. coli UDG inhibitors, confirmation, counter-screen for APOBEC3A inhibitor project, biochemical, single concentration, fluorescence, FAM/TAMRA oligo. shares compounds with A3A deaminase. UDG counterscreen, FAM/TAMRA uracil oligo fluorescence. inhibition, % at 20 µM. 1,000 tested, under 10 active; call rule not given here
# Starred values were filed as active, the others as inactive; . = not tested or not shown.
SMILES,APOBEC3G inh,PfG6PD inh,PfM18AAP inh,A3A deaminase,HKDC1 inh,UBC9 SUMO inh,APOBEC3A confirm,UDG ctr A3A
NC(=S)Nn1c(-c2ccccc2)nc2ccccc2c1=O,-3,2,8,42*,-3,5,2,-3
CCN1CCN(c2ccc(NC(=O)c3cc4ccccc4cc3OC)cc2C)CC1,7,3,.,41*,5,.,73*,-4
COc1cc(/C=C/c2cccc[n+]2C)ccc1OCC(=O)Nc1cccc(Cl)c1,19,18,2,81*,-2,11,75*,3
Cc1ccccc1OCCNC(=O)c1ccco1,2,-7,3,5,-5,4,.,.
CN(CC(=O)Nc1c(Cl)cccc1Cl)C(=O)CNC(=O)c1ccc2ccccc2c1,-8,-5,.,42*,-5,.,-4,2
CNC(C)C#Cc1ccc2c(=O)c3ccccc3oc2c1 (stereo unspecified),-12,12,.,2,-2,.,.,.
CSc1cccc(NC(=O)C2CC(=O)N(Cc3ccccc3)C2)c1 (stereo unspecified),28,11,7,52*,-3,25,-1,.
CC1CN(S(=O)(=O)c2cccc(C(=O)OCc3cc(=O)oc4cc(O)ccc34)c2)CC(C)O1 (stereo unspecified),1,4,-7,12,7,15,.,.
CNC(=O)/C(C#N)=C\c1ccc(CNS(=O)(=O)c2ccc(Cl)cc2)o1,11,4,-9,71*,-5,2,77*,-3
C[N+]1(CN2C(=O)C3C4C=CC(C4)C3C2=O)CCCCC1 (stereo unspecified),25,3,-4,68*,-4,19,68*,-2
COC(=O)C1=C(C)N(Cc2ccccc2)C(=NCc2cc(OC)c(OC)c(OC)c2)N[C@H]1c1ccccc1,25,8,0,70*,-7,16,47*,.
O=C(NCCC1=CCCCC1)Nc1ccc2nsnc2c1,5,23,6,4,5,27,.,.
CC1(C)CC(N2CCCC2)=CC(=[N+]2CCCCCC2)C1,26,-6,8,62*,-11,28,68*,0
CCN1CCN(CC(=O)Nc2cccc(C)c2)C(=O)C1=O,-8,-8,3,1,-3,.,.,.
COc1ccc(C(=O)NCCNc2ncc(C(F)(F)F)cc2Cl)cc1[N+](=O)[O-],-7,24,6,-5,2,-8,.,.
CC(NC(=O)c1ccc(Cl)cc1)c1nnc(SCC(=O)NC2=NCCS2)n1C (stereo unspecified),-5,-2,-4,0,-4,9,.,.
O=C(Cc1noc2ccccc12)Nc1ccc2ccccc2c1,-4,3,-1,47*,-2,-19,-33,8
N#CC1(NC(=O)COC(=O)c2ccccc2[N+](=O)[O-])CCCCC1,-7,12,.,-3,-3,.,.,.
O=C(Nc1ccc(N2CCCCC2)cc1)c1cccnc1Cl,-4,0,4,-2,5,11,.,.
COc1ccc(C(=O)NC2CCN(CC(=O)N3CCCCC3)CC2)cc1,4,14,-9,41*,-7,-10,6,.
COC(=O)c1[nH]c2ccc(Br)cc2c1NC(=O)CN1CCN(C2CCCCC2)CC1,21,5,-6,47*,0,12,28,.
CC(=O)Nc1ccc2c(c1)OCCO2,-3,10,-7,-1,-3,27,.,.
COc1ccc(OC)c2sc(NC(=O)C3=COCCO3)nc12,2,-4,2,0,2,19,.,.
Cc1ccc(NC(=O)c2cc(S(=O)(=O)N3CCOCC3)ccc2F)c(C)c1,-6,2,-19,-1,-2,10,.,.
Cc1cccc(-c2nc3ccccc3c(=O)n2NC(=O)c2ccc([N+](=O)[O-])c(C)c2)c1,-12,-28,-6,49*,-6,9,-8,0
SMILES,APOBEC3G inh,PfG6PD inh,PfM18AAP inh,A3A deaminase,HKDC1 inh,UBC9 SUMO inh,APOBEC3A confirm,UDG ctr A3A
Cc1n[nH]c(=S)n(/N=C/c2cccc([N+](=O)[O-])c2)c1=O,-4,-7,6,1,-2,-12,.,.
CN(CC(=O)Nc1c(Cl)cccc1Cl)C(=O)c1cccc(-n2cccc2)c1,18,6,.,71*,6,.,53*,-2
COC(=O)C1=C(C)N(CC2CC2)C(=NCc2cccc(Cl)c2)N[C@H]1c1ccccc1,8,-10,1,59*,-8,13,44*,.
CCOC(=O)Cn1nnnc1CN(CCc1ccccc1)Cc1cc2cc(CC)ccc2[nH]c1=O,1,18,7,7,8,-11,.,.
Cn1nccc1NC(=O)Nc1cccc([N+](=O)[O-])c1,-8,7,1,-4,2,49,.,.
CCN(CC(=O)Nc1ccc(NC(C)=O)cc1)C(=O)c1ccc(NC2CC2)c([N+](=O)[O-])c1,24,-18,.,52*,4,.,-1,.
CCOC(=O)CSc1ncnc2c1nnn2-c1ccc(F)cc1,-6,-4,-3,0,-2,-18,.,.
COc1ccccc1OC(C)C(=O)N1CCC(Cc2ccccc2)CC1 (stereo unspecified),5,1,4,55*,-6,9,47*,-2
CCOC(=O)c1c(C)n(C)c2ccc(OC(=O)c3ccco3)cc12,11,-2,1,3,0,4,.,.
Cc1cccc(NC(=O)CSCC(=O)Nc2cc(S(=O)(=O)N3CCOCC3)ccc2OC(C)C)c1,-10,1,.,-1,0,.,.,.
Nc1ccc(C(=O)OCCCc2nc3cc4ccccc4cc3[nH]2)cc1,-7,27,-8,0,-1,13,.,.
Cc1ccc(C(=O)Nc2cc(Cl)ccc2-n2cncn2)o1,-1,16,.,41*,2,.,48*,4
Cc1oc(-c2ccc(-c3ccccc3)cc2)nc1CN(CCO)C(C)C,-7,2,-5,-4,-1,16,.,.
